Active and inactive are the calls of the source. The rule behind the calls is not given here.
How the values were obtained:
[1] = molecular target: T1, Phosphatidylinositol 3,4,5-trisphosphate 5-phosphatase 2 (Mus musculus) (UniProt Q6P549); test: Inhibition of SHIP2 in mouse 3T3L1 cells assessed as reduction of TNF-alpha induced decrease in insulin-stimulated Akt phosphorylation at Thr308 at 10 uM treated for 15 mins after TNF alpha challenge for 16 hrs and prior to insulin stimulation measured after 2 hrs by Western blot analysis; format: cell-based; conditions: 3T3-L1
T1 sequence (whole entry): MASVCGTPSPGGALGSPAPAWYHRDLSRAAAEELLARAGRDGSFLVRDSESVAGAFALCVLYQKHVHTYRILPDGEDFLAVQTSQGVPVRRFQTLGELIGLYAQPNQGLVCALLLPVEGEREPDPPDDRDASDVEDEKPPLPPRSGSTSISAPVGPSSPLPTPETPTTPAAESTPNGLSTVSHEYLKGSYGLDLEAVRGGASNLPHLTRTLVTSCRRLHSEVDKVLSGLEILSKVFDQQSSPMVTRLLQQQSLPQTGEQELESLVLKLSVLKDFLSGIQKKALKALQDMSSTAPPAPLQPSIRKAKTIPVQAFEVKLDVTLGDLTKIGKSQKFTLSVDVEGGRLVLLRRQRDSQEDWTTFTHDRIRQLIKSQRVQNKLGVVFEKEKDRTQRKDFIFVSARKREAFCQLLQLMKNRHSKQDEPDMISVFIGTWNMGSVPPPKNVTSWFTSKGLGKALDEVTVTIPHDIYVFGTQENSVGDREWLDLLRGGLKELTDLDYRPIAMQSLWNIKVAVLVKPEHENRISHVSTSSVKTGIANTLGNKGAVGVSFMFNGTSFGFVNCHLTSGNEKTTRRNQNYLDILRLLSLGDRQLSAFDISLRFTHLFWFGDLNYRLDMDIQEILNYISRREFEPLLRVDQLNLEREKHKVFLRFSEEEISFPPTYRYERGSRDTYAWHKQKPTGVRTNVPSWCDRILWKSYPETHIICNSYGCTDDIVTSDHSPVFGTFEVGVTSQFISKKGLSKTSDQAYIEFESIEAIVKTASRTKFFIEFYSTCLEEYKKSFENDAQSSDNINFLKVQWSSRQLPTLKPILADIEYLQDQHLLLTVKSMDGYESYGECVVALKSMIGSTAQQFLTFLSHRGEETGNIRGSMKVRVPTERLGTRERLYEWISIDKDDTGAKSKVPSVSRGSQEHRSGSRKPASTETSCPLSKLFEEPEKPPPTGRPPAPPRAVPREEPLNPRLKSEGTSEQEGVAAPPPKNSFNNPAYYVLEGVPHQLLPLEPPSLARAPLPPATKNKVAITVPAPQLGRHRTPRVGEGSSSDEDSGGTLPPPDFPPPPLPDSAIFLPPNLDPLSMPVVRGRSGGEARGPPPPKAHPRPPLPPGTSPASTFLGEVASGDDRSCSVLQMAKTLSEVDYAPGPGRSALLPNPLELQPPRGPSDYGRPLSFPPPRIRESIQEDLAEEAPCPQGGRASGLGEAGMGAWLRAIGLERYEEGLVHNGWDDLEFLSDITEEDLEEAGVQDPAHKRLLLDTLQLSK
Procedure, shortened: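 3T3-L1 fibroblasts differentiated into adipocytes, then serum-starved 16 h with TNFα 20 ng/mL. Treated with compound 10 µM or 0.1% DMSO for 15 min, then stimulated with 17 nM insulin at 37 °C for 2 h. Cells lysed on ice at pH 7.5 and Thr308 phospho-Akt measured by western blot. Results given as fold change versus TNFα+insulin control. Mean ± SE.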

[2] = molecular target: T2, Phosphatidylinositol 3,4,5-trisphosphate 5-phosphatase 2 (Homo sapiens, UniProt O15357); test: Inhibition of SHIP2 (unknown origin)
T2 sequence (O15357 whole entry): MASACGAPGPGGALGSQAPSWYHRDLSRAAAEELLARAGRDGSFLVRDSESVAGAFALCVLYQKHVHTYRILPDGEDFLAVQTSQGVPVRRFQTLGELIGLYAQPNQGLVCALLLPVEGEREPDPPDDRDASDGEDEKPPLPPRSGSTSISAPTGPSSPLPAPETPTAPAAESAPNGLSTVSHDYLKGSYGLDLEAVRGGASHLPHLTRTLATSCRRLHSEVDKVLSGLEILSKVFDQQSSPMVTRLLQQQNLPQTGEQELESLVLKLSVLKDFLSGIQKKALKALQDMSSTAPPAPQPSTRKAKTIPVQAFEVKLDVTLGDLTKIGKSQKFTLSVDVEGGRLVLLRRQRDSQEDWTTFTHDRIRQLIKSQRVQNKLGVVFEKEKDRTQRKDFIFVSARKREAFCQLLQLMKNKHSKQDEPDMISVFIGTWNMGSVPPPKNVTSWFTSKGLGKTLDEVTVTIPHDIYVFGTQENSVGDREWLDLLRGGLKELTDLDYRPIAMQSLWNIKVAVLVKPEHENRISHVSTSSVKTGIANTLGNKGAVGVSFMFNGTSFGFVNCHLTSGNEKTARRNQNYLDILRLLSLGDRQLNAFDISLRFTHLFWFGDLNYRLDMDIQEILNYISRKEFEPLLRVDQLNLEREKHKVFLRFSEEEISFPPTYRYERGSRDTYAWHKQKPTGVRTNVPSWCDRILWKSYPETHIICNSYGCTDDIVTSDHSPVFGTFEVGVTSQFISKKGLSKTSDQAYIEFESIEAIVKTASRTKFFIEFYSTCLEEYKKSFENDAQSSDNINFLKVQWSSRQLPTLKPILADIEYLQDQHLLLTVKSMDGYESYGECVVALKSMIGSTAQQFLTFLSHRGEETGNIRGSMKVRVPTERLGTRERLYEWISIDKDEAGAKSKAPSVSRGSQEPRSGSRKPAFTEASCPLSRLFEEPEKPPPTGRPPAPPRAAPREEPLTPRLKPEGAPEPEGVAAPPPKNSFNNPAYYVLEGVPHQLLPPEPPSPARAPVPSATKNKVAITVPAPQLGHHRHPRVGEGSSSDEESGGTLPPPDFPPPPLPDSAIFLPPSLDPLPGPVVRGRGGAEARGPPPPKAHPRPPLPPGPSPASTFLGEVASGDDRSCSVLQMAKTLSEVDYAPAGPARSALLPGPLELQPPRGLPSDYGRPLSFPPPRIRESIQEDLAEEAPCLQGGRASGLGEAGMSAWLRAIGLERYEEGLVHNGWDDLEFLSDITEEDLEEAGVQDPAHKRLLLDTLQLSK

Row | inhibition [1] | IC50 [2] | Compound
1 | Active | – | O=C(Cc1ccccc1)Nc1cc(COCc2ccc(Cl)cc2)ccn1
2 | Active | – | O=C(CCc1ccccc1)Nc1cc(COCc2ccc(Cl)cc2)ccn1
3 | Active | – | O=C(CCc1ccccc1)Nc1cc(OCc2ccc(Cl)cc2)ccn1
4 | Active | – | O=C(CCc1ccccc1)Nc1cc(COCc2ccc(F)cc2)ccn1
5 | Active | – | O=C(Cc1ccccc1)Nc1cc(OCc2ccc(F)cc2)ccn1

Continued, compound first:

Row | Compound | inhibition [1] | IC50 [2]
6 | O=C(Cc1c(F)cccc1F)Nc1cc(COCc2ccc(F)cc2)ccn1 | Active | –
7 | O=C(CCc1ccccc1)Nc1cc(COCc2ccccc2)ccn1 | Active | –
8 | O=C(Cc1ccc(F)cc1)Nc1cc(OCc2ccc(F)cc2)ccn1 | Active | –
9 | O=C(Cc1cc(F)cc(F)c1)Nc1cc(COCc2ccc(F)cc2)ccn1 | Active | –
10 | CC(C)N(CCNc1ccc(-c2cc(-c3ccc(F)cc3)n(-c3ccc(Cl)c(Cl)c3)n2)cn1)C(C)C | – | 1100 nM
11 | O=C(Cc1ccccc1C(F)(F)F)Nc1cc(OCc2ccc(Cl)cc2)ccn1 | Active | –
12 | O=C(Cc1c(F)cccc1F)Nc1cc(OCc2ccc(F)cc2)ccn1 | Active | –
